{"source": "ChEMBL document CHEMBL1944515", "about": "(J Med Chem, 2012)", "key": {"MCF7": {"tested_on": "MCF7", "experiment": "Cytotoxicity against human MCF7 cells after 72 hrs by MTT assay", "assay_type": "functional, cell-based", "details": "MCF7, 72 h"}, "LoVo": {"tested_on": "LoVo", "experiment": "Cytotoxicity against human LoVo cells after 72 hrs by MTT assay", "assay_type": "functional, cell-based", "outline": "(§1)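 Cells seeded at 8 × 10^3 per well and left 18 h at 37 °C, 5% CO2, then given fresh medium with compound at a range of concentrations for 72 h; DMSO at most 0.25% final. Viability read by MTT relative to 0.25% DMSO-treated cells. […] LoVoDoxo kept in Ham's F12 with 0.1 μg/mL doxorubicin; A549-T12 kept in DMEM with 12 nM paclitaxel.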"}, "Jurkat": {"tested_on": "Jurkat", "experiment": "Cytotoxicity against human Jurkat cells after 72 hrs by MTT assay", "assay_type": "functional, cell-based", "outline": "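8 × 10^3 cells/well were preincubated 18 h at 37 °C, 5% CO2, then given graded concentrations for 72 h, with final DMSO not above 0.25%. Viability was read by MTT. […] Mean ± SE from at least three experiments.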"}, "HeLa [1]": {"tested_on": "HeLa", "experiment": "Induction of apoptosis in human HeLa cells assessed as caspase3 activation at 50 to 100 nM after 24 to 48 hrs by Western blot analysis", "assay_type": "functional, cell-based", "outline": "(§2)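 HeLa cells were treated for 24 or 48 h, washed in ice-cold PBS and lysed on ice for 30 min; lysates were spun at 15000g, 4 °C. 20 μg protein per lane on SDS-PAGE (7.5–15%), then PVDF. Blocked overnight at 4 °C, primary antibodies 2 h at room temperature, peroxidase secondary 60 min, ECL detection. Blots were reprobed for β-actin as loading control.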"}, "HeLa [2]": {"tested_on": "HeLa", "experiment": "Induction of ROS production in human HeLa cells at 50 to 100 nM after 24 to 48 hrs by HE staining-based flow cytometry", "assay_type": "functional, cell-based", "outline": "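HeLa cells were exposed for 24 or 48 h, then stained with hydroethidine or H2-DCFDA for ROS and read by flow cytometry. DMSO ≤0.25%. Mean ± SEM of three independent experiments.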"}, "[3]": {"experiment": "Cytotoxicity against human CEM/VBL100 cells after 72 hrs by MTT assay", "assay_type": "functional, cell-based", "details": "CEM/VBL100, 72 h", "outline": "as §1"}, "HeLa [4]": {"tested_on": "HeLa", "experiment": "Induction of apoptosis in human HeLa cells assessed as change in Bax protein expression at 50 to 100 nM after 24 to 48 hrs by Western blot analysis", "assay_type": "functional, cell-based", "outline": "as §2"}, "Mus musculus": {"tested_on": "Mus musculus", "experiment": "Toxicity in BALB/c nude mouse assessed as change in body weight at 100 mg/kg, ip administered on days 0,2 and 4 measured after 1 week relative to control", "assay_type": "organism-based", "design": "dose 100 mg/kg, route intraperitoneal", "details": "in vivo, 168 h", "outline": "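HT-29 cells in log phase, resuspended in serum-free RPMI 1640 at 1 × 10^7 cells/mL, inoculated 0.2 mL subcutaneously in the back of nude mice. At ~300 mm3, 18 mice were randomized to vehicle or two treatment groups. Dosing: 100 mg/kg in DMSO, ip at 0.01 mL/g, on days 0, 2 and 4. Tumor volume by caliper as (LW2)/2 and body weight recorded; n = 6 per group, mean ± SEM.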"}, "HeLa [5]": {"tested_on": "HeLa", "experiment": "Induction of apoptosis in human HeLa cells assessed as increase in annexin-V positive apoptotic cells after 24 to 48 hrs by FITC conjugated annexin-V/PI staining-based flow cytometry", "assay_type": "functional, cell-based", "outline": "(§3)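 Flow cytometry of HeLa cells after 24 or 48 h exposure, double-stained with annexin-V-FITC and propidium iodide. Excitation at 488 nm, emission at 525 nm (FITC) and 585 nm (PI). Quadrants scored as live, early apoptotic, late apoptotic or necrotic cells.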"}, "HeLa [6]": {"tested_on": "HeLa", "experiment": "Induction of apoptosis in human HeLa cells assessed as early apoptotic cells at 100 nM after 48 hrs by FITC conjugated annexin-V/PI staining-based flow cytometry (reference value: 9.6%)", "assay_type": "functional", "outline": "as §3"}, "[7]": {"molecular_target": "T1, M-phase inducer phosphatase 3 (Homo sapiens) (UniProt P30307)", "T1 sequence (whole entry)": "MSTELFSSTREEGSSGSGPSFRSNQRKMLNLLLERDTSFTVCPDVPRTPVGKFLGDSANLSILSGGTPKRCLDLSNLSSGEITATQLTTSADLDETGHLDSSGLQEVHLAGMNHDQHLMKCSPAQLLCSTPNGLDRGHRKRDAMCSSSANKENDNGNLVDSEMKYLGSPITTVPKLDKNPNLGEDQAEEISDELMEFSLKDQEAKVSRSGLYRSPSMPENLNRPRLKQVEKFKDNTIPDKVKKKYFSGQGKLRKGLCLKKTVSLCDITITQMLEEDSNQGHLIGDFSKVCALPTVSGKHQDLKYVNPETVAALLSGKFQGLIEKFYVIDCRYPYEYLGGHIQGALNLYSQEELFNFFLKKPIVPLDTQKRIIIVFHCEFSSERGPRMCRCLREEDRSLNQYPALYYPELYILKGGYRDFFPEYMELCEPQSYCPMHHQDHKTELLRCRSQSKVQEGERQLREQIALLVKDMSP", "experiment": "Induction of cdc2 (Tyr15) dephosphorylation in human HeLa cells at 50 to 100 nM after 24 hrs by Western blot analysis"}, "[8]": {"molecular_target": "T1, M-phase inducer phosphatase 3 (Homo sapiens)", "experiment": "Induction of cdc25c phosphorylation in human HeLa cells at 50 to 100 nM after 24 hrs by Western blot analysis"}, "HeLa [9]": {"tested_on": "HeLa", "experiment": "Induction of cell cycle arrest in human HeLa cells assessed as increase in cyclin B1 expression at 50 to 100 nM after 24 to 48 hrs by Western blot analysis", "assay_type": "functional, cell-based", "outline": "as §2"}, "HeLa [10]": {"tested_on": "HeLa", "experiment": "Induction of cell cycle arrest in human HeLa cells assessed as increase in G2/M phase cells after 24 hrs by flow cytometry", "assay_type": "functional, cell-based", "outline": "(§4)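 5 × 10^5 exponentially growing HeLa cells were treated with 15–250 nM for 24 h, fixed in ice-cold 70% ethanol, then treated with lysis buffer containing RNase A and 0.1% Triton X-100. PI staining of DNA content, read by flow cytometry. Mean ± SEM of three independent experiments.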"}, "HeLa [11]": {"tested_on": "HeLa", "experiment": "Induction of apoptosis in human HeLa cells assessed as PARP cleavage at 50 to 100 nM after 24 to 48 hrs by Western blot analysis", "assay_type": "functional, cell-based", "outline": "as §2"}, "HL-60": {"tested_on": "HL-60", "experiment": "Cytotoxicity against human HL60 cells after 72 hrs by MTT assay", "assay_type": "functional, cell-based", "details": "HL-60, 72 h"}, "HT-29": {"tested_on": "HT-29", "experiment": "Cytotoxicity against human HT-29 cells after 72 hrs by MTT assay", "assay_type": "functional, cell-based", "details": "HT-29, 72 h"}, "HeLa [12]": {"tested_on": "HeLa", "experiment": "Induction of cell cycle arrest in human HeLa cells assessed as decrease in S phase cells at 15 to 250 nM after 24 hrs by flow cytometry", "assay_type": "functional, cell-based", "outline": "as §4"}, "HeLa [13]": {"tested_on": "HeLa", "experiment": "Induction of apoptosis in human HeLa cells assessed as viable cells at 100 nM after 48 hrs by FITC conjugated annexin-V/PI staining-based flow cytometry (reference value: 86.7%)", "assay_type": "functional", "details": "read-out: Activity", "outline": "as §3"}, "HeLa [14]": {"tested_on": "HeLa", "experiment": "Induction of cell cycle arrest in human HeLa cells assessed as increase in G2/M phase cells at 30 nM after 24 hrs by flow cytometry", "assay_type": "functional, cell-based", "outline": "as §4"}, "HeLa [15]": {"tested_on": "HeLa", "experiment": "Induction of cell cycle arrest in human HeLa cells assessed as decrease in G1 phase cells at 15 to 250 nM after 24 hrs by flow cytometry", "assay_type": "functional, cell-based", "outline": "as §4"}, "HeLa [16]": {"tested_on": "HeLa", "experiment": "Induction of apoptosis in human HeLa cells assessed as decrease in Bcl2 protein level at 50 to 100 nM after 48 hrs by Western blot analysis", "assay_type": "functional, cell-based", "outline": "as §2"}}, "note": "Active and inactive are the calls of the source. The rule behind the calls is not given here."}
{"compound": "CCOc1ccc(-c2nnnn2-c2cc(OC)c(OC)c(OC)c2)cc1", "values": [{"measurement": "IC50", "setting": "MCF7", "value": 2.3, "unit": "nM"}, {"measurement": "IC50", "setting": "LoVo", "value": 1.1, "unit": "nM"}, {"measurement": "IC50", "setting": "Jurkat", "value": 0.16, "unit": "nM"}, {"measurement": "Activity", "setting": "HeLa [1]", "value": "Active"}, {"measurement": "Activity", "setting": "HeLa [2]", "value": "Active"}, {"measurement": "IC50", "setting": "[3]", "value": 0.7, "unit": "nM"}, {"measurement": "Activity", "setting": "HeLa [4]", "value": "inactive"}, {"measurement": "Activity", "setting": "Mus musculus", "value": "Non-toxic"}, {"measurement": "Activity", "setting": "HeLa [5]", "value": "Dose-dependent effect"}, {"measurement": "Activity", "setting": "HeLa [6]", "value": 34.4, "unit": "%"}, {"measurement": "induction", "setting": "[7]", "value": "Active"}, {"measurement": "induction", "setting": "[8]", "value": "Active"}, {"measurement": "Activity", "setting": "HeLa [9]", "value": "Active"}, {"measurement": "Activity", "setting": "HeLa [10]", "value": "Dose-dependent effect"}, {"measurement": "Activity", "setting": "HeLa [11]", "value": "Active"}, {"measurement": "IC50", "setting": "HL-60", "value": 1.3, "unit": "nM"}, {"measurement": "IC50", "setting": "HT-29", "value": 2.8, "unit": "nM"}, {"measurement": "Activity", "setting": "HeLa [12]", "value": "Active"}, {"measurement": "viability at 0.1 µM", "setting": "HeLa [13]", "value": 36.1, "unit": "%"}, {"measurement": "Activity", "setting": "HeLa [14]", "value": "Active"}, {"measurement": "Activity", "setting": "HeLa [15]", "value": "Active"}, {"measurement": "Activity", "setting": "HeLa [16]", "value": "Active"}]}
